Entries after “also recorded” stand apart in the source; their conditions may differ.
Experiments:
AlinCSP4 [1] = target: T1, AlinCSP4 (Adelphocoris lineolatus, UniProt K9J9S0); assay: Fluorescence competitive binding assay with 1-NPN as probe, recombinant AlinCSP4; conditions: for binding to AlinCSP4 (in words): competitive binding with 1-NPN
T1 sequence (K9J9S0 20-127): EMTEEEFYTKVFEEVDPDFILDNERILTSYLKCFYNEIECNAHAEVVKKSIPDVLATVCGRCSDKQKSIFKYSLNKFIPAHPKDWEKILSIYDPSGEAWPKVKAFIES
Outline: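 Refolded, His-tag-cleaved recombinant protein at 2 μM and 1-NPN at 2 μM in Tris-HCl pH 7.4 were titrated with 1 mM competitor stock to 2–30 μM final, at 25°C. Excitation was 337 nm, with emission read at 390–460 nm. IC50 is the competitor level that halves 1-NPN fluorescence, and Ki = IC50/(1+[1-NPN]/K1-NPN). IC50 <20 μM was taken as good binding; Ki was not calculated when IC50 >30 μM.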

[2] = tested on: antennae of female and male adults of A. lineolatus; conditions: exceptions at 10% level; cited from earlier work
[3] = tested on: antennae of female and male adults of A. lineolatus; assay: Electroantennogram; parameters: species or system Adelphocoris lineolatus; conditions: 0.01%, 0.1%, 1%, 10% v/v, normalized to 10% 3-hexanone
Outline: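 Antennae were excised from newly emerged lab-reared adults (green beans and 10% honey, 14L:10D, 29±1°C) and mounted between two electrodes with electrode gel. A 10 μL aliquot per dose was delivered in an air stream of 10 ml/sec, and signals were recorded for 5 s from 1 s before the stimulus. Paraffin oil served as control. Six antennae per sex were tested per compound, given as normalized mean ± SE and compared by one-way ANOVA (α=0.05).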

AlinCSP4 [4] = target: T1, AlinCSP4; assay: Binding of fluorescent probe 1-NPN to recombinant AlinCSP4
Outline: (§1)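 Recombinant mature protein (E. coli BL21(DE3), pET30a(+)) was refolded from inclusion bodies, purified by two rounds of Ni affinity, and had the His-tag removed with enterokinase. 2 μM protein in 50 mM Tris-HCl pH 7.4 was titrated with 1 mM 1-NPN in methanol (stock) to 1–16 μM final, at 25°C. Excitation was 337 nm; emission peak was read at 390–460 nm. Analysis assumed 1:1 stoichiometry with fully active protein, using a Scatchard plot.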

AlinCSP5 = target: T2, AlinCSP5 (Adelphocoris lineolatus, UniProt K9J9X7); assay: Binding of fluorescent probe 1-NPN to recombinant AlinCSP5
T2 sequence (K9J9X7 22-127): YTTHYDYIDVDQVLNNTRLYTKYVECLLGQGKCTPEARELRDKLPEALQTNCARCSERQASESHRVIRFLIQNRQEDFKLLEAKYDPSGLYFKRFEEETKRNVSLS
Outline: as §1

AlinCSP6 = target: T3, AlinCSP6 (Adelphocoris lineolatus, UniProt K9J9R7); assay: Binding of fluorescent probe 1-NPN to recombinant AlinCSP6
T3 sequence (K9J9R7 20-132): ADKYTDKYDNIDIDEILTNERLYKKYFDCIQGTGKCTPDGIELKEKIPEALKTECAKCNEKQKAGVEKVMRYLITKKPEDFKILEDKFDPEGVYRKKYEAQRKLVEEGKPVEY
Outline: as §1

[5] = tested on: female adults of A. lineolatus; conditions: plant volatile emitted by Bt cotton plants; cited from earlier work
AlinCSP1 = conditions: cited from earlier work

Row | Molecule | IC50 (AlinCSP4 [1]) | further results
1 | CC(=O)CCC=C(C)C [6-Methyl-5-hepten-2-one] | 20.2 ± 2.62 µM | 
2 | CC(=O)c1ccccc1 [Acetophenone] | 27.5 ± 1.73 µM | 
3 | O=Cc1ccccc1 [Benzaldehyde] | 14.3 ± 1.86 µM | 
4 | CCCCOC(=O)CCC [Butyl butyrate] | 21.1 ± 0.51 µM | 
5 | c1ccc2[nH]ccc2c1 [Indole] | 23.3 ± 1.6 µM | 
6 | c1ccc(Nc2cccc3ccccc23)cc1 [Ligand 1-NPN, N-phenyl-1-naphthylamine] |  | Kd (AlinCSP4 [4]): 2.8 ± 0.4 µM; Kd (AlinCSP5): 4.2 ± 0.5 µM; Kd (AlinCSP6): 8.3 ± 1.8 µM
7 | CCCCCC(C)=O [Ligand 2-Heptanone, 2-Heptanone] | 27.3 ± 0.6 µM | 
8 | CCCCC(C)=O [Ligand 2-Hexanone, 2-Hexanone] | 25.7 ± 0.53 µM | 
9 | CCCCCCC(C)=O [Ligand 2-Octanone, 2-Octanone] | 25.2 ± 2.39 µM | 
10 | CCCC(=O)CC [Ligand 3-Hexanone, 3-Hexanone] | 24.2 ± 0.84 µM | attraction of female adults (in words) [5]: strongly attract
11 | C=C(C)[C@H]1CC=C(C)CC1 [Limonene] |  | binding to AlinCSP4 (in words) (AlinCSP4 [1]): no binding; EAG response of terpenoids (in words) [2]: good EAG responses
12 | COC(=O)c1ccccc1O [Methyl salicylate] | 12.7 ± 2.01 µM | 
13 | C=CC(=C)CCC=C(C)C [Myrcene] | 20.1 ± 0.81 µM | 
14 | CC/C=C\CCO [cis-3-Hexen-1-ol] | 21.7 ± 0.88 µM | 
15 | CC/C=C\CCOC(C)=O [cis-3-hexenyl acetate] | > 30 µM | binding to AlinCSP4 (in words) (AlinCSP4 [1]): no binding; also recorded: no or very weak binding; binding affinity to AlinCSP1 (in words) (AlinCSP1): very good binding affinity
16 | CCC/C=C/C=O [trans-2-Hexenal] | 16.3 ± 0.51 µM | 
17 | C=C/C(C)=C/CC=C(C)C [trans-β-Ocimene, trans -β-Ocimene] |  | binding to AlinCSP4 (in words) (AlinCSP4 [1]): no binding
18 | CC1=CC[C@H](C(C)C)C=C1 [α-Phellandrene] | > 30 µM | binding to AlinCSP4 (in words) (AlinCSP4 [1]): no binding; EAG response of terpenoids (in words) [2]: good EAG responses
19 | C=C1CCC2CC1C2(C)C (stereo not drawn) [β-Pinene] | > 30 µM | binding to AlinCSP4 (in words) (AlinCSP4 [1]): no binding
20 | (+)-α-Pinene |  | binding to AlinCSP4 (in words) (AlinCSP4 [1]): no binding

Now from value to molecule, other results behind:

Row | IC50 (AlinCSP4 [1]) | Molecule | further results
21 | 2 ± 0.17 µM | C=CC(C)(O)CCC=C(C)CCC=C(C)C (mixture of isomers) [Nerolidol] | EAG response of terpenoids (in words) [2]: good EAG responses
22 | 10.6 ± 0.75 µM | Cc1ccc(C=O)cc1C [3,4-Dimethyl-benzaldehyde] | 
23 | 9.81 ± 1.55 µM | CCCC(=O)OCC [Ethyl butyrate] | 
24 | 11.4 ± 0.47 µM | CCCCCCC=O [Heptanal] | 
25 | 10.5 ± 2.11 µM | CCCCCC=O [Hexanal] | 
26 | 9.22 ± 1.77 µM | CCCCCCOC(=O)CCC [Hexyl butyrate] | EAG response (in words) [3]: more sensitive EAG responses
27 | 2.36 ± 0.21 µM | CCCCCCOC(=O)CCCCC [Hexyl hexanoate] | 
28 | 12.5 ± 0.88 µM | CCCCCCO [Ligand 1-Hexanol, 1-Hexanol] | 
29 | 9.63 ± 0.3 µM | CCCCC(C)O (stereo not drawn) [Ligand 2-Hexanol, 2-Hexanol] | 
30 | 13 ± 1.43 µM | CCCCCCCCC=O [Nonanal] | 
31 | 5.83 ± 0.44 µM | CCCCCCCCCOC(C)=O [Nonyl acetate] | 
32 | 10.9 ± 0.86 µM | CCCCCCCC=O [Octanal] | 
33 | 7.13 ± 1.29 µM | CCCCCCCCCCC [Undecane] | 
34 | 11 ± 2.09 µM | CCC/C=C/COC(=O)CCC [trans-2-hexenyl butyrate] | EAG response (in words) [3]: more sensitive EAG responses
35 | 2.26 ± 0.26 µM | C=C1CC/C=C(\C)CC[C@@H]2[C@@H]1CC2(C)C [β-Caryophyllene] | 
36 | 10.1 ± 1.24 µM | CC(=O)/C=C/C1=C(C)CCCC1(C)C [β-Ionone] | 
